{"source": "PubChem BioAssay AID504788", "about": "(Broad Institute, 2011)", "note": "Inconclusive results are not listed. The source made the active and inactive calls.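 How the source made its calls: active means compound lowers the viability signal with a fitted half-maximal concentration within ten times the top dose, every run; inconclusive means runs disagree, poor fit, or flat partial inhibition; inactive means the rest.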", "data": [{"system": "not listed separately", "experiment": "HMLE_shECad viability reduction – cell-based, CellTiter-Glo luminescence, dry powder, set 7, dose response (AID 504788)", "details": "HMLE_shECad viability, CellTiter-Glo luminescence, 72 h; at 19.5 µM (top of the series)", "procedure,_shortened": "(§1)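 System: HMLE_shECad cells, E-cadherin knockdown, EMT-induced breast cancer stem cell model / Input: 2000 cells/well / Buffer or medium: serum-free CSC screening medium, 37 °C, 5% CO2 / Doses: 100 nL compound pinned into each well / Incubation: ≥4 h settling, then 70–74 h compound exposure, 37 °C / Technique: CellTiter-Glo luminescence, reagent diluted 1:3 in PBS, 12 min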", "values": [{"smiles": "O=C(c1ccc(COc2ccccc2)o1)N1CC(F)(F)C1", "activity change, negative = inhibition": "1.55% (inactive)"}, {"smiles": "O=C(O)COc1ccc(Cl)cc1Cl", "activity change, negative = inhibition": "-2.16% (inactive)"}, {"smiles": "N#Cc1cccc(/C=C/C(=O)NC2=NCCS2)c1", "activity change, negative = inhibition": "0.158% (inactive)"}, {"smiles": "c1c[nH]c(-c2ccn[nH]2)c1", "activity change, negative = inhibition": "5% (inactive)"}, {"smiles": "Cc1csc(NC(=O)c2ccc(COc3cccnc3)o2)n1", "activity change, negative = inhibition": "-5.96% (inactive)"}, {"smiles": "CC(C)c1ccc(/C=C/C(=O)N2CC(F)(F)C2)cc1", "activity change, negative = inhibition": "-4.76% (inactive)"}, {"smiles": "O=C(COc1ccc(Cl)cc1Cl)NC1=NCCS1", "activity change, negative = inhibition": "-3.83% (inactive)"}, {"smiles": "COc1cc(OC(C)C)ccc1/C=C/C(=O)NC1=NCCS1", "activity change, negative = inhibition": "-1.34% (inactive)"}, {"smiles": "CC(C)c1ccc(C#CC(=O)NC2=NCCS2)cc1", "activity change, negative = inhibition": "-4.05% (inactive)"}, {"smiles": "O=C(COc1ccc(Cl)cc1Cl)N/N=C/c1ccccc1", "activity change, negative = inhibition": "3.46% (inactive)"}, {"smiles": "O=C(COc1ccc(Cl)cc1Cl)n1ccc(-c2ccc[nH]2)n1", "activity change, negative = inhibition": "7.33% (inactive)"}, {"smiles": "O=C(c1ccc(COc2ccccc2)o1)n1ccc(-c2ccc[nH]2)n1", "activity change, negative = inhibition": "7.35% (inactive)"}, {"smiles": "CN(C)C(=N)N=C(N)N", "activity change, negative = inhibition": "6.34% (inactive)"}, {"smiles": "CCc1ccc(/C=C/C(=O)NC2=NCCS2)cn1", "activity change, negative = inhibition": "1.08% (inactive)"}, {"smiles": "N#Cc1ccccc1/C=C/C(=O)NC1=NCCS1", "activity change, negative = inhibition": "-13.1% (inactive)"}, {"smiles": "Cc1cccc(/C=C/C(=O)NC2=NCCS2)c1", "activity change, negative = inhibition": "6.76% (inactive)"}]}, {"system": "HMLE_shECad viability, CellTiter-Glo luminescence, 72 h", "experiment": "HMLE_shECad viability reduction – cell-based, CellTiter-Glo luminescence, dry powder, set 7, dose response (AID 504788)", "details": "not given", "procedure,_shortened": "as §1", "units": {"AC50": "µM"}, "values": [{"smiles": "Cc1cccc(NCc2ccc(C(=O)Nc3nc(C)cs3)o2)n1", "AC50": 18}, {"smiles": "COc1cc(C(C)C)ccc1/C=C/C(=O)NC1=NCCS1", "AC50": 30.6}, {"smiles": "Cc1csc(NC(=O)c2cccc(COc3cccc(F)c3)c2)n1", "AC50": 0.705}, {"smiles": "Cc1csc(NC(=O)c2cccc(COc3cccc(Cl)c3)c2)n1", "AC50": 1.11}, {"smiles": "O=C(/C=C/c1ccc(-c2ccccc2)nc1)NC1=NCCS1", "AC50": 29}, {"smiles": "O=C(COc1c(Cl)cc(Cl)cc1Cl)N/N=C/c1ccc[nH]1", "AC50": 1.7}, {"smiles": "Cc1csc(NC(=O)c2ccc(COc3cccc(OC(F)(F)F)c3)o2)n1", "AC50": 0.895}, {"smiles": "Cc1ccnc(NCc2cccc(C(=O)Nc3nc(C)cs3)c2)c1", "AC50": 17.7}, {"smiles": "Cc1csc(NC(=O)c2cccc(COc3ccccc3F)c2)n1", "AC50": 1.93}, {"smiles": "Cc1csc(NC(=O)COc2ccc(Cl)cc2Cl)n1", "AC50": 28.9}, {"smiles": "COc1cc([C@@H]2c3cc4c(cc3[C@@H](OC3OC5COC(C)OC5C(O)C3O)[C@H]3COC(=O)[C@H]23)OCO4)cc(OC)c1O", "note": "(stereo not given in full)", "AC50": 2.95}, {"smiles": "Cc1csc(NC(=O)c2ccc(COc3ccncc3)o2)n1", "AC50": 20}, {"smiles": "Cc1csc(NC(=O)c2cccc(CNc3ncccc3F)c2)n1", "AC50": 22.9}, {"smiles": "COc1cccc2c1C(=O)c1c(O)c3c(c(O)c1C2=O)C[C@@](O)(C(=O)CO)C[C@@H]3OC1C[C@H](N)[C@H](O)[C@H](C)O1", "note": "(stereo not given in full)", "AC50": 0.053}, {"smiles": "Cc1cccc(NCc2cccc(C(=O)Nc3nc(C)cs3)c2)n1", "AC50": 21.1}, {"smiles": "Cc1cccc(OCc2ccc(C(=O)Nc3nc(C)cs3)o2)n1", "AC50": 18.7}, {"smiles": "CC(C)c1ccc(/C=C/C(=O)n2ccc(-c3ccc[nH]3)n2)cc1", "AC50": 15.6}, {"smiles": "Cc1cccc(OCc2cccc(C(=O)Nc3nc(C)cs3)c2)c1", "AC50": 2.74}, {"smiles": "Cc1csc(NC(=O)c2ccc(COc3ncccc3F)o2)n1", "AC50": 22.7}]}]}
